One may read the inhibition as how much of the control response was suppressed.

Here are results for 29 molecules from ChEMBL document CHEMBL1128326, “N-acylated alpha-amino acids as novel oral delivery agents for proteins” (1995).

Structures are written as SMILES.

The species named for one experiment is Rattus norvegicus. As to the kind of experiment: The compound was tested for oral delivery of calcitonin, activity is measured as reduction in serum calcium levels.
Details: not given
Also noted: unit not given beside the values. The class given is functional. In short, it runs like this: (§1)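 Male Sprague-Dawley rats (125–150 g; groups of 6–7) were anesthetized with ketamine 44 mg/kg plus thiazine 0.5 mg/kg. They were given an aqueous pH 7.2 solution of compound with salmon calcitonin (400 mg/kg and 10 μg/kg) by oral gavage at 2 mL/kg. Control groups received calcitonin alone or compound alone. Tail-artery blood was sampled serially, and serum calcium was measured with a kit; results are % decrease, mean ± SE.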
In the case of `CC(C)C[C@H](NC(=O)C1CC1)C(=O)O`, the “Ca2+ reduction” value is reported as -3.87.

Consider `CC(C)C[C@H](NC(=O)C1CCCC1)C(=O)O`, for which the “Ca2+ reduction” value is -6.28. On the same count and under the same terms, as for `CC(C)C[C@H](NC(=O)C1CCCCC1C(=O)O)C(=O)O` (stereo partly drawn), the figure is -10.47. Same read-out and setting: as for `COc1cccc(C(=O)N[C@@H](CC(C)C)C(=O)O)c1`, the figure is -7.9.

A further experiment has as its system Rattus norvegicus. As to the kind of experiment: The compound was tested for oral delivery of calcitonin, activity is measured as reduction in serum calcium levels at 400 mg/kg and dose of calcitotin is 10 ug/kg. The class given is functional.
Details: not given
In short, it runs like this:
as §1
Turning to `CC(C)C[C@H](NC(=O)c1ccccc1)C(=O)O`, the “Ca2+ reduction” value is on record as -12.9.

With `CC(C)C[C@H](NC(=O)C1CCCCC1)C(=O)O.N=C(N)NCCC[C@H](NC(=O)C1CCCCC1)C(=O)O.O=C(N[C@@H](Cc1ccc(O)cc1)C(=O)O)C1CCCCC1`, the “Ca2+ reduction” value is -33.9. Still for that read-out and setting: the value for `CC(C)C[C@H](NC(=O)C1CCCCC1)C(=O)O` was -21.82; that for `CC(C)C[C@H](NC(=O)C1CCCC(C)C1)C(=O)O` (stereo partly drawn) was -13.69; that for `CC(C)C[C@H](NC(=O)C1CCCCC1C)C(=O)O` (stereo partly drawn) was -18.27.

As for `CC(C)C[C@H](NC(=O)c1cccc([N+](=O)[O-])c1)C(=O)O`, the “Ca2+ reduction” value is -14.5. The same measure, in the same setting: the value for `CC(C)C[C@@H](NC(=O)C1CCCCC1)C(=O)O` was -18.32; that for `CC(C)C[C@H](NC(=O)CCC1CCCCC1)C(=O)O` was -14.97; that for `CC(C)C[C@H](NC(=O)C1CCCCCC1)C(=O)O` was -19.76. Take `CC(C)C[C@H](NC(=O)C1CCC(C)CC1)C(=O)O` (stereo partly drawn): the “Ca2+ reduction” value is given as -15.52. Same read-out and setting: the value for `CC(C)C[C@H](NC(=O)c1ccc([N+](=O)[O-])cc1)C(=O)O` was -11.8.

Turning to `CC(C)C[C@H](NC(=O)c1ccccc1[N+](=O)[O-])C(=O)O`, the “Ca2+ reduction” value is -6.61.

Another experiment deals with Serine protease 1 (Homo sapiens) (UniProt P07477). Nature of the experiment: The compound was tested for inhibitory activity against trypsin at 10 mg/mL.
Serine protease 1 (Homo sapiens), sequence (P07477 whole entry): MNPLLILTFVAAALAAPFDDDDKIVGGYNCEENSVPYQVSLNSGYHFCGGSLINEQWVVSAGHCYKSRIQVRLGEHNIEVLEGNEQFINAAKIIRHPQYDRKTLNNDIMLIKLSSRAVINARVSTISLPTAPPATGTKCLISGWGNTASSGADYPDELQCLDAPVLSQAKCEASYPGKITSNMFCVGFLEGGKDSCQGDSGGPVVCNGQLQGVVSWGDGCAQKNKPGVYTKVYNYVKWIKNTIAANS
Details: not given
In outline: (§2)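 Trypsin activity was taken from USP pancreatin at 1 mg/mL final, in 50 mM potassium phosphate pH 7.6 at 37 °C. Test compound was preincubated with enzyme for 10 min. The reaction was started with N-benzoyl-L-arginine p-nitroanilide (300 μM final), and p-nitroaniline formation was followed at 400 nm over 12 min. Percent inhibition was calculated at 12 min from reaction rates versus compound-free controls.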
In turn, `CC(C)C[C@H](NC(=O)C1CCCCC1)C(=O)O` showed an inhibition of 39%.

Another experiment is filed under the species Rattus norvegicus. As to the kind of experiment: The compound was tested for oral delivery of interferon-alpha in rats.
Details: not given
`O=C(N[C@H](C(=O)O)c1ccccc1)C1CCCCC1` came in with an Amount delivered of 3808 pg/mL.

The test system of another experiment is Rattus norvegicus. As to the kind of experiment: The compound was tested for oral delivery of interferon-alpha in rats.(compound dose=400 mg/kg; inf-alpha dose= 500 ug/kg).
Details: not given
As to `O=C(N[C@H](C(=O)O)c1ccccc1)C1CCCCC1`, the Amount delivered came to 2598 pg/mL.

A further experiment has as its system Rattus norvegicus. As to the kind of experiment: The compound was tested for oral delivery of interferon-alpha in rats.(compound dose=800 mg/kg; inf-alpha dose= 1 mg/kg).
Details: not given
The molecule `O=C(N[C@@H](Cc1ccc(O)cc1)C(=O)O)C1CCCCC1` displayed an Amount delivered of 3422 pg/mL. The same measure, in the same setting: as for `NCCCC[C@H](NC(=O)C1CCCCC1)C(=O)O`, the figure is 3340 pg/mL; as for `N=C(N)NCCC[C@H](NC(=O)C1CCCCC1)C(=O)O`, 2107 pg/mL. Take `O=C(N[C@H](C(=O)O)c1ccccc1)C1CCCC1`: the Amount delivered came to 4707 pg/mL. On the same count and under the same terms, the value for `NC(=O)NCCC[C@H](NC(=O)C1CCCCC1)C(=O)O` was 1922 pg/mL. `O=C(N[C@H](C(=O)O)c1ccccc1)c1ccccc1O` had an Amount delivered of 757 pg/mL.

As to `O=C(N[C@@H](Cc1ccccc1)C(=O)O)C1CCCCC1`, the Amount delivered turned out to be 611 pg/mL. On the same count and under the same terms, as for `O=C(CC1CCCCC1)N[C@H](C(=O)O)c1ccccc1`, the figure is 6401 pg/mL; as for `O=C(N[C@H](C(=O)O)c1ccccc1)c1ccccc1`, 8427 pg/mL; as for `O=C(CCC1CCCCC1)N[C@H](C(=O)O)c1ccccc1`, 3026 pg/mL. `O=C(N[C@H](C(=O)O)c1ccccc1)C1CCCCCC1` returned an Amount delivered of 4066 pg/mL. As for `CCC(C)[C@H](NC(=O)C1CCCCC1)C(=O)O` (stereo partly drawn), the Amount delivered turned out to be 340 pg/mL.

A further experiment has as its target Serine protease 1 (Homo sapiens) (UniProt P07477). As to the kind of experiment: The compound was tested for inhibitory activity against trypsin, activity is expressed as %inhibition. Conditions: concentration not given here. In short, it runs like this:
as §2
Take `O=C(N[C@H](C(=O)O)c1ccccc1)C1CCCCC1`: the inhibition came to 44%.

In the next experiment the test system is Rattus norvegicus. Nature of the experiment: The compound was tested for oral delivery of interferon-alpha in rats.(compound dose=400 mg/kg; inf-alpha dose= 250 ug/kg).
Details: not given
`O=C(N[C@H](C(=O)O)c1ccccc1)C1CCCCC1` came in with an Amount delivered of 434 pg/mL.
